Measured values as given in ChEMBL document CHEMBL1799969, “Development of endocannabinoid-based chemical probes for the study of cannabinoid receptors” (J Med Chem, 2011).
Calls of active or inactive are those of the source. The calls are words filed in the database; no cut-off is given here.

Tests used:
Cannabinoid receptor 2 = Cannabinoid receptor 2 (Homo sapiens, UniProt P34972); assay: Displacement of [3H]-CP55940 from human CB2 receptor expressed in HEK-293-EBNA cell membranes after 90 mins by scintillation counting
Sequence of Cannabinoid receptor 2 (P34972 whole entry): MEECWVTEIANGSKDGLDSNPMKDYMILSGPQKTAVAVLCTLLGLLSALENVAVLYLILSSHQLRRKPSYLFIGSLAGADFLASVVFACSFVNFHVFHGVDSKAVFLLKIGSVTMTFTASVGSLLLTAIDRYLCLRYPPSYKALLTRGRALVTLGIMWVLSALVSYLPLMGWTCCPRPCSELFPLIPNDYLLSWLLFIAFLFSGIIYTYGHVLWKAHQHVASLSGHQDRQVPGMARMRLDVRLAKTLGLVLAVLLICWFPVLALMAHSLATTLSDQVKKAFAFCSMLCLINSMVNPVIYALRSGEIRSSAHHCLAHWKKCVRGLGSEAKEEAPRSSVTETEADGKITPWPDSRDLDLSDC
How it was run: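 Competitive radioligand binding with [3H]CP55940 on membranes of HEK-293-EBNA cells transfected with human CB1 or CB2 receptor. Ki derived from IC50 by the Cheng-Prusoff equation. Mean ± SEM of two to four independent experiments, each run in triplicate.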

Cannabinoid receptor 1 [1] = target: T1, Cannabinoid receptor 1 (Homo sapiens, UniProt P21554); assay: Displacement of [3H]-CP55940 from human CB1 receptor expressed in HEK-293-EBNA cell membranes after 90 mins by scintillation counting
T1 sequence (P21554 whole entry): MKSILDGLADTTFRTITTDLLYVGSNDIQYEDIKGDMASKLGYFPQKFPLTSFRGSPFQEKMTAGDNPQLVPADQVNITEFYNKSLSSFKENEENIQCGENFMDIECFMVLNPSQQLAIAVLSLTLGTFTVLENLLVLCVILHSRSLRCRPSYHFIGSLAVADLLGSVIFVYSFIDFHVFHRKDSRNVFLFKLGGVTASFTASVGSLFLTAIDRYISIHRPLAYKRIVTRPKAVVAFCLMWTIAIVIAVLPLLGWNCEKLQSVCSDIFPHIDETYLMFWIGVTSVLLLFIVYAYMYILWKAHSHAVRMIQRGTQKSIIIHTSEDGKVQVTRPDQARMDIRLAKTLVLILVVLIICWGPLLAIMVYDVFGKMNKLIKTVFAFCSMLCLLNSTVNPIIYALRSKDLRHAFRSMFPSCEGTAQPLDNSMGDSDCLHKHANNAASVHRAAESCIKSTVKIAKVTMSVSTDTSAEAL

Cannabinoid receptor 1 [2] = target: T1, Cannabinoid receptor 1; assay: Binding affinity to CB1 receptor
How it was run: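 Radioligand competition binding on membranes of HEK-293-EBNA cells transfected with human CB1 receptor, displacing [3H]CP55940. Ki obtained from IC50 by the Cheng-Prusoff equation. Two to four independent experiments, each run in triplicate; mean ± SEM reported.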

Cannabinoid receptor 1 [3] = target: T1, Cannabinoid receptor 1; assay: Binding affinity at CB1 receptor expressed in mouse HT22 cells at 1 uM incubated for 1 hr using strepavidin-Alexa Fluor 488 staining based by fluorescence microscopy; type: cell-based; conditions: HT-22
How it was run: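 HT-22 mouse hippocampal cells transiently transfected with CB1 were incubated with the biotinylated probe at 1 μM for 1 h. Excess probe was removed and bound probe detected with streptavidin-Alexa Fluor 488. Nuclei were stained with Hoechst 33258 and imaged by fluorescence microscopy. Nontransfected cells, or an excess of HU210, served as specificity controls.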

Cannabinoid receptor 1 [4] = target: T1, Cannabinoid receptor 1; assay: Binding affinity at CB1 receptor expressed in mouse HT22 cells at 1 uM incubated for 1 hr using antiCB1-antibody based fluorescence microscopy; type: cell-based; conditions: HT-22
How it was run: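 Transfected HT-22 cells were treated in sequence with the probe (1 μM, 1 h), streptavidin-Alexa 488, anti-CB1 antibody and an anti-rabbit Alexa 633 conjugate. Co-labelling was imaged by fluorescence microscopy in the red channel and as a merge.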

SMILES | Ki (Cannabinoid receptor 2) [nM] | Ki (Cannabinoid receptor 1 [1]) [nM] | Ki (Cannabinoid receptor 1 [2]) [nM] | Activity (Cannabinoid receptor 1 [3]) | Activity (Cannabinoid receptor 1 [4])
CCCCC/C=C\C/C=C\C/C=C\C/C=C\CCCCOC(CO)CO | > 1000 | 25 |  |  | 
Cc1cc(-c2cc(C(=O)NC3C4(C)CCC(C4)C3(C)C)nn2Cc2ccc(CNCCCCCCN)cc2)ccc1Cl (stereo not drawn) | 260 |  |  |  | 
C#CCCCC(=O)OC[C@@H](C)NC(=O)CCC/C=C\C/C=C\C/C=C\C/C=C\CCCCC | > 2000 | 2000 |  |  | 
O=C(CCCC[C@@H]1SC[C@@H]2NC(=O)N[C@@H]21)NCCCCCC(=O)OCCCC/C=C\C/C=C\C/C=C\C/C=C\CCCC(=O)NC1CC1 | > 2000 | > 2000 |  |  | 
CCCCCCC(C)(C)c1cc(O)c2c(c1)OC(C)(C)[C@@H]1CC=C(CO)C[C@@H]21 |  |  | 0.06 |  | 
C#CCCCC(=O)OCC(CO)OCCCC/C=C\C/C=C\C/C=C\C/C=C\CCCCC (stereo not drawn) | 84.9 | 84.7 |  |  | 
CCCCC/C=C\C/C=C\C/C=C\C/C=C\CCCC(=O)N[C@H](C)COC(=O)CCCCCNC(=O)CCCC[C@@H]1SC[C@@H]2NC(=O)N[C@@H]21 | > 2000 | 2000 |  |  | 
CCCCC/C=C\C/C=C\C/C=C\C/C=C\CCCC(=O)OC(CO)CO [2-ARACHIDONOYLGLYCEROL] | 1300 |  |  |  | 
C#CCCCC(=O)N[C@@H](Cc1ccc(C(=O)c2ccccc2)cc1)C(=O)OC[C@@H](C)NC(=O)CCC/C=C\C/C=C\C/C=C\C/C=C\CCCCC | > 2000 | 2000 |  |  | 
CCCCC/C=C\C/C=C\C/C=C\C/C=C\CCCCOC(CO)COC(=O)CCCCCNC(=O)CCCC[C@@H]1SC[C@@H]2NC(=O)N[C@@H]21 (stereo partly drawn) | 450 | 221 |  | Active | Active
C[C@H](CO)NC(=O)CCC/C=C\C/C=C\C/C=C\C/C=C\CCCCOC(=O)CCCCCNC(=O)CCCC[C@@H]1SC[C@@H]2NC(=O)N[C@@H]21 | > 2000 | 2000 |  |  | 
CCCCC/C=C\C/C=C\C/C=C\C/C=C\CCCC(=O)OC(CO)COC(=O)CCCCCNC(=O)CCCC[C@@H]1SC[C@@H]2NC(=O)N[C@@H]21 (stereo partly drawn) | 379 | > 5000 |  |  | 
